# Source: PubChem BioAssay
# The entries come from a sample that favours hits as a whole.
# CHOP inh = blocks CHOP induction under ER stress; CHO-K1 CHOP-promoter luciferase, tunicamycin-induced, 15-18 h; inhibition, % at 10 µM; actives 3.8% (n = 220,000); AID 2732;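 active = compounds that reduced the stress-induced luciferase reporter signal by more than about 70% of percent inhibition, limit read from the data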;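 note: 0% = tunicamycin plus vehicle and 100% = wells without tunicamycin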
# B2AR ag = agonists of human beta-2 adrenergic receptor inducing internalization | Am2.2-beta2AR cells, FAP receptor internalization, flow cytometry | response, % (concentration not given with the values) | actives 0.43% (n = 340,000);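 active = response above a set limit, near 3 SD of response in nonfluorescent compounds, cut at about 42% in these data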
# Target sequence (P07550 whole entry, looked up): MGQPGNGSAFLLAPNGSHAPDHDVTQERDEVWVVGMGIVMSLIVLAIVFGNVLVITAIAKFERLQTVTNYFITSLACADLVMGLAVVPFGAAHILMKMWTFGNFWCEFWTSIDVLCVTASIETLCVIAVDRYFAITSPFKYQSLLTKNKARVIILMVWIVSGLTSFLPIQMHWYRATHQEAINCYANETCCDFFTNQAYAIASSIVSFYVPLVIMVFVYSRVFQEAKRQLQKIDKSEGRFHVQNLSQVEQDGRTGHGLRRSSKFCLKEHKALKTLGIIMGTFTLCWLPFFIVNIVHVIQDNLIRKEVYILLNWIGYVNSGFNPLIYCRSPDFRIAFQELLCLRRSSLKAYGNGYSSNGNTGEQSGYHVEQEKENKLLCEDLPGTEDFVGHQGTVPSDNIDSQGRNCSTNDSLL
# CHOP UPR activ = apoptotic UPR (CHOP) activation; CHO-CHOP luciferase reporter, luminescence; percent of tunicamycin response over DMSO baseline; activation, % at 10 µM; actives 0.34% (n = 330,000);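 active = at 10 µM dose, activation of 40% or more, normalized to positive control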;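 note: 100% = tunicamycin at 10 µg/mL and 0% = DMSO alone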
#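 Material: CHO-CHOP cells, stable luciferase reporter of PERK-eIF2a-CHOP signalling; quantity: 500 reporter cells seeded per well; buffer or medium: F12 medium containing 10% fetal bovine serum; compound: one dose, 10 µM in 0.5% DMSO; incubation: 6 h compound treatment, 37 °C; measured by: Steady-Glo luciferase luminescence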
# VLA-4 inh = inhibition in a human VLA-4 binding assay. VLA-4 expressing cells, ligand binding flow cytometry. AID 2557. actives 0.2% (n = 330,000). inhibition, % (about 7 µM as worked out from the volumes in the protocol); in the data active = inhibition above about 50%
# UPR XBP1 act = adaptive UPR (XBP1) activation; CHO-XBP1 luciferase reporter, IRE1-XBP1 UPR activation, luminescence; percent of tunicamycin response, DMSO as zero; actives 0.33% (n = 330,000); activation, % at 20 µM;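 active = versus positive control, 20 µM dose yields 30% or more activation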;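 note: 100% = tunicamycin at 10 µg/mL and 0% = DMSO only wells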
#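 Signal: luciferase luminescence; Assay system: CHO-XBP1 luciferase reporter cells; Amount: one thousand reporter cells per well; Dosing: 20 µM single concentration, DMSO 1%; Benchmarks: high control tunicamycin 10 µg/mL final, low control DMSO vehicle only; Schedule: 6 h compound exposure at 37 °C, 5% CO2; Evaluation: percent activation relative to tunicamycin reference.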
# VLA-4 allo CP = confirmation of allosteric modulators of human VLA-4 integrin; shares compounds with VLA-4 inh; inhibition, % at 6.7 µM; actives 2% (n = 1,300); U937 cells, HUTS-21 LIBS mAb binding, flow cytometry; LDV ligand present at threefold Kd; AID 2813; in the data active = inhibition above about 40%;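 note: 0% = ligand without compound and 100% = no ligand background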
# * marks the source's active call; other numbers are inactive results; x = not tested or not shown.
SMILES,CHOP inh,B2AR ag,CHOP UPR activ,VLA-4 inh,UPR XBP1 act,others
C[N+]1(C)[C@@H]2CC[C@H]1CC(OC(=O)C(CO)c1ccccc1)C2 (some centres undefined),-5,-2,2,7,-8,
O=C(CCc1nnc2ccc(NCc3ccccc3)nn12)N1CCC2(CC1)OCCO2,x,-8,-1,2,-1,
CN1C2CCC1CC(OC(=O)c1ccc(Cl)cc1)C2 (centres undefined),-3,-1,0,11,-3,VLA-4 allo CP=-1
C=CCNC(=O)c1c(N)n(Cc2ccco2)c2nc3ccccc3nc12,77*,6,0,-21,-3,
CN1C2CCC1CC(OC(=O)c1ccc(Cl)cc1)(C(=O)O)C2 (centres undefined),22,1,-2,0,-3,VLA-4 allo CP=-12
O=c1[nH]c(=O)n(CCC2=CCCCC2)c(O)c1/C=N/Nc1cccc2ccccc12,71*,23,-1,0,-2,
CC(Cc1ccc(OCC(=O)O)cc1)NCC(O)c1cccc(Cl)c1 (centres undefined),24,x,x,x,x,
ClCCN(CCCl)c1ccc(-n2cnc3c(Cl)ncnc32)cc1,x,16,x,x,x,
O=C(O)c1ccc2c(c1)C1C(Cl)C(Sc3ccccc3[N+](=O)[O-])CC1C(c1cccc([N+](=O)[O-])c1)N2 (centres undefined),81*,4,x,x,x,
O=C1CN=C(c2ccc(Br)cc2)c2c(sc3c2CCCC3)N1CCN1CCCCC1,53,2,0,55*,0,VLA-4 allo CP=12
O=C1/C(=C/c2ccccc2)C[C@@]2(O)[C@H]3Cc4ccc(O)c5c4[C@@]2(CCN3CC2CC2)C1O5 (some centres undefined),x,69*,27,6,-9,
Cc1ccc(NP(=O)(Oc2ccccc2)Oc2ccccc2)cc1,x,-7,x,x,x,
CC(C)Oc1cc(-n2c(=S)[nH]c3ccccc3c2=O)c(Cl)cc1Cl,83*,9,1,14,2,
COc1ccc(CN2CCN(c3ccccc3)CC2)c(C)c1C,80*,6,1,6,2,
Cc1nc2ccc(Cl)cc2c(=O)n1-c1ccccc1Cl,x,-11,-1,3,-2,
CC1=NN(c2ccccc2)C(=O)C1/C=C1\C(=O)NC(=O)N(c2cc(C)cc(C)c2)C1=O (centres undefined),49,6,-2,-5,0,
CCOc1ccc(C(=O)OC2CC3CCC(C2)N3C)cc1 (centres undefined),-10,1,0,-6,-2,VLA-4 allo CP=3
O=C1NC(=O)C(=Cc2ccc(-c3ccccc3[N+](=O)[O-])o2)C(=O)N1,95*,-8,0,15,-3,
CC1(C)CN=C(Nc2ccc(F)c(F)c2)S1,82*,-1,2,-4,0,
N#CSCC(=O)N1c2ccccc2CCc2ccccc21,66,52*,5,10,11,
O=C(CSC1c2ccccc2-c2ccccc21)N/N=C/c1ccc(C(=O)O)cc1,5,1,-2,-2,-1,
Cn1cccc1/C=C1/C(=O)NC(=S)N(Cc2ccc(F)cc2)C1=O,-85,60*,34,29,17,
COC(=O)C1=C(c2ccc(OCc3ccccc3)cc2)C[C@@H]2CC[C@H]1N2C(=O)NCCCc1ccccc1,x,-5,7,17,0,
C[N+]1(C)C2CCC1CC(OC(=O)c1ccccc1)C2 (centres undefined),-10,-26,1,4,-2,VLA-4 allo CP=-3
CCOP1(=S)Oc2cc3c(cc2C(C(=O)OC)(C(F)(F)F)O1)OCO3 (centres undefined),82*,3,0,-3,-2,
SMILES,CHOP inh,B2AR ag,CHOP UPR activ,VLA-4 inh,UPR XBP1 act,others
Cc1cccc(NC(=O)CN2CCN(C(=O)COc3cccc(Br)c3)CC2)c1C,x,-5,1,7,-2,
COC(=O)C1=C(c2ccc(C(C)=O)cc2)C[C@@H]2CC[C@H]1N2C,x,-4,0,0,3,
CCNC(=O)[C@H]1O[C@@H](n2cnc3c(N)ncnc32)C(O)[C@H]1O (some centres undefined),-17,x,x,x,x,
COc1ccc(C(=O)OC2C[C@H]3CC[C@H](C2)N3C)cc1OC (some centres undefined),x,-1,-1,11,-6,VLA-4 allo CP=-6
Cc1nc2ccccc2c(=O)n1-c1cc([N+](=O)[O-])cc([N+](=O)[O-])c1,x,12,0,-1,-5,
CC(=O)O/C(=C1\CC2C3CC=C4CC(OC(C)=O)CCC4(C)C3CCC2(C)C1=O)C(F)(F)F (centres undefined),x,12,x,x,x,
O=c1c2ccccc2nc(/C=C/c2ccccc2)n1-c1ccc(O)cc1,x,3,1,-6,5,
COC(=O)C1=C(C(=O)OC)C2OC1c1cc3ccccc3cc12,x,17,x,x,x,
CCN(CC)C(=O)N[C@@H]1C[C@@H]2c3cccc4[nH]cc(c34)C[C@H]2N(C)C1,-5,x,x,x,x,
COC(=O)C1C(OC(=O)c2ccccc2)CC2CCC1N2C (centres undefined),7,4,-1,3,0,VLA-4 allo CP=-5
C[C@]12CCC3C(CC[C@H]4C[C@H](O)CC[C@]34C)C1CCC2=O (some centres undefined),x,5,1,0,-1,
CC(C)(O)[C@H]1O[C@H]2CC[C@@]3(C)[C@@](O)(CC[C@H]4Cc5c([nH]c6ccccc56)[C@@]43C)C2=CC1=O,82*,x,1,18,-7,
CC(C)CCCn1c(O)c(/C=C2/C=CC=N2)c(=O)[nH]c1=O,85*,-10,1,4,3,
Cc1cc(O)c(CN2CCN(c3ccccc3)CC2)cc1C,82*,-3,0,30,-4,
CSc1ncc(/C=C2/C(=O)NC(=O)N(c3ccc(C)cc3)C2=O)cn1,-4,7,-1,-2,-3,
Cc1ccc(OP(=O)(NC(C)c2ccccc2)Oc2ccc(C)cc2)cc1 (centres undefined),77*,5,-1,4,-2,
Cc1ccc(O)c(CN2CCN(c3ccccc3)CC2)c1,61,4,0,-12,0,
Cc1cc(N(CCCl)CCCl)ccc1C=Cc1ccncn1,x,-7,x,x,x,
O=C1NC(=S)NC(=O)C1=Cc1cccc2cc3ccccc3cc12,108*,94*,x,x,x,
COC(=O)C1=C(c2ccc(F)cc2OCc2ccccc2)C[C@@H]2CC[C@H]1N2C(=O)NCCNC(C)=O,x,-3,-2,2,0,
CCCCCCCCCCCCCC(=O)O[C@@H]1[C@@H](C)[C@@]2(O)[C@@H](C=C(CO)C[C@@]3(O)C(=O)C(C)=C[C@@H]23)C2C(C)(C)[C@@]21OC(C)=O (some centres undefined),-44,x,x,x,x,
NC(=O)CN1CC(O)CC1=O (centres undefined),14,x,x,x,x,
